Measured values taken from ChEMBL document CHEMBL1129987, “Structure-based design of nonpeptidic HIV protease inhibitors: the sulfonamide-substituted cyclooctylpyramones” (J Med Chem, 1997).

Assays:
[1] = Total plasma clearance value was obtained after intravenous administration of 2.5 mg/kg of drug in male Dawley rats; assay type: ADME, organism-based; set-up: dose 2.5 mg/kg, route intravenous; conditions: Sprague-Dawley, rat
[2] = Maximum concentration was measured after peroral administration of 5.0 mg/kg of drug in male Dawley rats; assay type: ADME, organism-based; set-up: dose 5 mg/kg, route oral; conditions: Sprague-Dawley, rat, in vivo, po
[3] = Maximum time taken by the drug to reach peak concentration after peroral administration of 5.0 mg/kg of drug in male Dawley rats; assay type: ADME, organism-based; set-up: dose 5 mg/kg, route oral; conditions: Sprague-Dawley, rat, in vivo, po
[4] = Oral bioavailability in rat (Sprague-Dawley) (male) (dose 5 mg/kg); assay type: ADME, organism-based; conditions: in vivo
[5] = Apparent volume of distribution was obtained after intravenous administration of 2.5 mg/kg of drug in male Dawley rats; assay type: ADME, organism-based; set-up: dose 2.5 mg/kg, route intravenous; conditions: Sprague-Dawley, rat, in vivo, read-out: Vss
[6] = tested on: Human immunodeficiency virus 1; assay: Antiviral activity in HIV-1 infected H9 cells; assay type: functional; conditions: Human immunodeficiency virus 1, H9; read-out: ED50 (the source's name)
Procedure, shortened: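 H9 cells infected with HIV-1 IIIB at MOI about 0.005, spun down (200g, 10 min), resuspended at 8 × 10^5 cells/mL in RPMI Complete and mixed with compound; final DMSO 0.1%, triplicate per concentration. After 5 days at 37 °C in 5% CO2, supernatant p24 antigen was measured by ELISA. ED50 is the drug amount that reduces p24 by 50% versus DMSO drug-free controls.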

[7] = molecular target: Human immunodeficiency virus type 1 protease (Human immunodeficiency virus 1, UniProt Q72874); assay: Binding affinity against HIV-1 protease
[8] = Half-life was measured after intravenous administration of 2.5 mg/kg of drug in male Dawley rats; assay type: ADME, organism-based; set-up: dose 2.5 mg/kg, route intravenous; conditions: Sprague-Dawley, rat, in vivo
[9] = Median cell culture toxic dose was evaluated against H9 cell line; assay type: ADME, cell-based; conditions: human, H9 cells; read-out: CCTD50
[10] = molecular target: Human immunodeficiency virus type 1 protease (Human immunodeficiency virus 1) (UniProt Q72874); assay: Percentage inhibition against HIV-1 protease at 1.1 uM concentration of drug
[11] = molecular target: Human immunodeficiency virus type 1 protease (Human immunodeficiency virus 1) (UniProt Q72874); assay: Percentage inhibition against HIV-1 protease at 3 uM concentration of drug
[12] = molecular target: Human immunodeficiency virus type 1 protease (Human immunodeficiency virus 1) (UniProt Q72874); assay: Percentage inhibition against HIV-1 protease at 1 uM concentration of drug
[13] = molecular target: Human immunodeficiency virus type 1 protease (Human immunodeficiency virus 1) (UniProt Q72874); assay: Percentage inhibition against HIV-1 protease at 10 uM concentration of drug

| Compound | EC50 [6] | Ki [7] | CC50 [9] | other results |
| --- | --- | --- | --- | --- |
| Cn1cnc(S(=O)(=O)Nc2cccc([C@@H](c3c(O)c4c(oc3=O)CCCCCC4)C3CC3)c2)c1 | 2100 nM | 0.045 nM | > 30000 nM | clearance [1]: 4.67 mL/min/kg; Cmax [2]: 0.64 µM; Tmax [3]: 0.25 h; bioavailability [4]: 15%; Vd [5]: 0.2 L/kg; half-life [8]: 2.4 h |
| CC(C)CC(c1cccc(NS(=O)(=O)c2ccc(F)cc2)c1)c1c(O)c2c(oc1=O)CCCCCC2 (stereo not drawn) | > 10000 nM | 2.8 nM | > 30000 nM | – |
| CC(C)C(c1cccc(NS(=O)(=O)c2ccc(F)cc2)c1)c1c(O)c2c(oc1=O)CCCCCC2 (stereo not drawn) | > 10000 nM | 11 nM | > 30000 nM | – |
| O=c1c2c(oc(O)c1C(c1cccc(N(CC3CC3)S(=O)(=O)c3ccccc3)c1)C1CC1)CCCCCC2 (stereo not drawn) | – | – | – | inhibition [10]: < 10% |
| CCCC(c1cccc(NS(=O)(=O)c2ccc(C#N)cc2)c1)c1c(O)c2c(oc1=O)CCCCCC2 (stereo not drawn) | 3900 nM | 1.4 nM | > 30000 nM | – |
| COc1ccc(S(=O)(=O)Nc2cccc(C(c3c(O)c4c(oc3=O)CCCCCC4)C3CC3)c2)cc1OC (stereo not drawn) | 4100 nM | 6.8 nM | > 30000 nM | – |
| O=C(O)c1ccc(S(=O)(=O)Nc2cccc(C(c3c(O)c4c(oc3=O)CCCCCC4)C3CC3)c2)cc1 (stereo not drawn) | > 10000 nM | 11 nM | > 30000 nM | – |
| COc1ccc(S(=O)(=O)Nc2cccc(C(c3c(O)c4c(oc3=O)CCCCCC4)C3CC3)c2)cc1 (stereo not drawn) | 4500 nM | 3.9 nM | > 30000 nM | – |
| CCCC(c1cccc(NS(=O)(=O)c2cn(C)cn2)c1)c1c(O)c2c(oc1=O)CCCCCC2 (stereo not drawn) | 2500 nM | 0.1 nM | > 30000 nM | – |
| CCCC(c1cccc(NS(=O)(=O)c2ccc(F)cc2)c1)c1c(O)c2c(oc1=O)CCCCCC2 (stereo not drawn) | 6300 nM | 2.1 nM | > 30000 nM | – |
| O=c1c2c(oc(O)c1C(c1cccc(N(CCc3ccccc3)S(=O)(=O)c3ccccc3)c1)C1CC1)CCCCCC2 (stereo not drawn) | – | – | – | inhibition [10]: < 10%; inhibition [11]: < 10% |
| O=C(O)c1cccc(S(=O)(=O)Nc2cccc(C(c3c(O)c4c(oc3=O)CCCCCC4)C3CC3)c2)c1 (stereo not drawn) | > 10000 nM | 4.5 nM | > 30000 nM | – |
| O=c1c2c(oc(O)c1C(c1cccc(N(S(=O)(=O)c3ccccc3)S(=O)(=O)c3ccccc3)c1)C1CC1)CCCCCC2 (stereo not drawn) | – | – | – | inhibition [12]: 10% |
| CCCC(c1cccc(NS(=O)(=O)c2ccc(Cl)cc2)c1)c1c(O)c2c(oc1=O)CCCCCC2 (stereo not drawn) | > 10000 nM | 4 nM | > 30000 nM | – |
| CC(C)C(c1cccc(NS(=O)(=O)c2ccc(C#N)cc2)c1)c1c(O)c2c(oc1=O)CCCCCC2 (stereo not drawn) | > 10000 nM | 5.9 nM | > 30000 nM | – |
| O=c1c2c(oc(O)c1C(c1cccc(N(Cc3ccccc3)S(=O)(=O)c3ccccc3)c1)C1CC1)CCCCCC2 (stereo not drawn) | – | – | – | inhibition [10]: < 10%; inhibition [13]: < 10% |
| CCC(c1cccc(NS(=O)(=O)c2ccc(C#N)cc2)c1)c1c(O)c2c(oc1=O)CCCCCC2 (stereo not drawn) | 3300 nM | 3.1 nM | > 30000 nM | – |
| COC(=O)c1cccc(S(=O)(=O)Nc2cccc(C(c3c(O)c4c(oc3=O)CCCCCC4)C3CC3)c2)c1 (stereo not drawn) | 2600 nM | 1.4 nM | > 30000 nM | – |
| CCCC(c1cccc(NS(=O)(=O)c2cccc3cccnc23)c1)c1c(O)c2c(oc1=O)CCCCCC2 (stereo not drawn) | > 3000 nM | 2.1 nM | > 30000 nM | – |
| CC(C)N(c1cccc(C(c2c(O)c3c(oc2=O)CCCCCC3)C2CC2)c1)S(=O)(=O)c1ccccc1 (stereo not drawn) | – | – | – | inhibition [10]: < 10% |

More lines, main results first:

| EC50 [6] | Ki [7] | Compound | CC50 [9] | other results |
| --- | --- | --- | --- | --- |
| 1300 nM | 0.4 nM | O=c1c2c(oc(O)c1[C@H](c1cccc(NS(=O)(=O)c3cccc4cccnc34)c1)C1CC1)CCCCCC2 | > 30000 nM | clearance [1]: 2.83 mL/min/kg; Cmax [2]: 6.2 µM; Tmax [3]: 0.25 h; bioavailability [4]: 34%; Vd [5]: 0.15 L/kg; half-life [8]: 1.8 h |
| 6400 nM | 6.2 nM | O=c1c2c(oc(O)c1C(c1cccc(NS(=O)(=O)c3ccc(C(F)(F)F)cc3)c1)C1CC1)CCCCCC2 (stereo not drawn) | > 30000 nM | – |
| 3200 nM | 2.1 nM | O=c1c2c(oc(O)c1C(c1cccc(NS(=O)(=O)c3ccc(Br)cc3)c1)C1CC1)CCCCCC2 (stereo not drawn) | > 30000 nM | – |
| 3400 nM | 4.1 nM | O=c1c2c(oc(O)c1C(c1cccc(NS(=O)(=O)c3ccc4ccccc4c3)c1)C1CC1)CCCCCC2 (stereo not drawn) | > 30000 nM | – |
| > 10000 nM | 6.9 nM | O=c1c2c(oc(O)c1C(c1cccc(NS(=O)(=O)c3cc(Cl)cc(Cl)c3)c1)C1CC1)CCCCCC2 (stereo not drawn) | > 30000 nM | – |
| 1400 nM | 1.9 nM | O=c1c2c(oc(O)c1C(c1cccc(NS(=O)(=O)c3cccc4cccnc34)c1)C1CC1)CCCCCC2 (stereo not drawn) | 82000 nM | – |
| 3600 nM | 5.5 nM | O=c1c2c(oc(O)c1C(c1cccc(NS(=O)(=O)c3cccc4ccccc34)c1)C1CC1)CCCCCC2 (stereo not drawn) | > 30000 nM | – |
| 5400 nM | 0.4 nM | O=c1c2c(oc(O)c1C(c1cccc(NS(=O)(=O)c3ccc4ccccc4n3)c1)C1CC1)CCCCCC2 (stereo not drawn) | > 30000 nM | – |
| 2000 nM | 0.2 nM | O=c1c2c(oc(O)c1C(c1cccc(NS(=O)(=O)c3cnccn3)c1)C1CC1)CCCCCC2 (stereo not drawn) | > 30000 nM | – |
| > 3000 nM | 1.6 nM | O=c1c2c(oc(O)c1C(c1cccc(NS(=O)(=O)c3cscn3)c1)C1CC1)CCCCCC2 (stereo not drawn) | > 30000 nM | – |
| 4200 nM | 4.1 nM | O=c1c2c(oc(O)c1C(c1cccc(NS(=O)(=O)c3ccc(F)cc3F)c1)C1CC1)CCCCCC2 (stereo not drawn) | > 30000 nM | – |
| > 10000 nM | 6.3 nM | O=c1c2c(oc(O)c1C(c1cccc(NS(=O)(=O)c3cccs3)c1)C1CC1)CCCCCC2 (stereo not drawn) | > 30000 nM | – |
| 5300 nM | 3.1 nM | O=c1c2c(oc(O)c1C(c1cccc(NS(=O)(=O)c3ccc(I)cc3)c1)C1CC1)CCCCCC2 (stereo not drawn) | > 30000 nM | – |
| 2000 nM | 2.5 nM | O=c1c2c(oc(O)c1C(c1cccc(NS(=O)(=O)c3ccc(Cl)cc3)c1)C1CC1)CCCCCC2 (stereo not drawn) | > 30000 nM | – |
| 1700 nM | 2.6 nM | [N-]=[N+]=Nc1ccc(S(=O)(=O)Nc2cccc(C(c3c(O)oc4c(c3=O)CCCCCC4)C3CC3)c2)cc1 (stereo not drawn) | > 30000 nM | – |
| 900 nM | 1 nM | N#Cc1ccc(S(=O)(=O)Nc2cccc(C(c3c(O)oc4c(c3=O)CCCCCC4)C3CC3)c2)nc1 (stereo not drawn) | > 30000 nM | – |
| 5900 nM | 11 nM | O=c1c2c(oc(O)c1C(c1cccc(NS(=O)(=O)c3ccccc3F)c1)C1CC1)CCCCCC2 (stereo not drawn) | > 30000 nM | – |
| 3400 nM | 4.1 nM | O=c1c2c(oc(O)c1C(c1cccc(NS(=O)(=O)c3ccc(Cl)c(Cl)c3)c1)C1CC1)CCCCCC2 (stereo not drawn) | > 30000 nM | – |
